# The source made the active and inactive calls. The rule behind the calls is not given here.
# Columns and labels:
# [1] = tested on: Lichtheimia corymbifera; experiment: Antifungal activity against Absidia corymbifera 272 after 24 to 48 hrs hrs by microdilution broth assay; format: functional
# Method in brief: (§1)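 Broth microdilution per CLSI M27-A3 and M38-A2 in RPMI 1640 with glutamine, buffered to pH 7.0 with MOPS. Compounds are diluted in DMSO. Final inoculum is 5 × 10³ CFU/mL for yeasts and 0.5–5 × 10⁴ CFU/mL for moulds. Plates are incubated in the dark at 35 °C in humid air and read visually and/or at 540 nm after 24 and 48 h. MIC is ≥80% growth reduction (IC₈₀) for yeasts and ≥50% (IC₅₀) for filamentous fungi.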
# [2] = tested on: Klebsiella pneumoniae; experiment: Antibacterial activity against ESBL positive Klebsiella pneumoniae J 14368/08 up to 500 uM incubated for 24 to 48 hrs under dark condition by microdilution broth assay; format: functional
# Method in brief: (§2)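 Broth microdilution per M07-A07, modified, in Mueller-Hinton broth adjusted to pH 7.4 (±0.2). Inoculum is prepared in sterile water to McFarland 0.5 (1.5 × 10⁸ CFU/mL). Plates are incubated in the dark at 35 °C in humid air. MIC is read after 24 and 48 h as at least 95% growth reduction versus control (IC₉₅).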
# [3] = tested on: Staphylococcus aureus; experiment: Antibacterial activity against Staphylococcus aureus CCM 4516/08 incubated for 24 hrs under dark condition by microdilution broth assay; format: functional; conditions: CCM 4516/08, 24 h; method in brief: as §2
# [4] = tested on: Staphylococcus epidermidis; experiment: Antibacterial activity against Staphylococcus epidermidis H 6966/08 incubated for 48 hrs under dark condition by microdilution broth assay; format: functional; conditions: H 6966/08, 48 h; method in brief: as §2
# [5] = tested on: Mycobacterium kansasii; experiment: Antimycobacterial activity against Mycobacterium kansasii isolate 235/80 after 14 days by micromethod; format: functional; conditions: isolate 235/80, 336 h
# [6] = tested on: Trichosporon asahii; experiment: Antifungal activity against Trichosporon asahii 1188 after 48 hrs by microdilution broth assay; format: functional; conditions: Trichosporon asahii, 1188, 48 h; method in brief: as §1
# [7] = tested on: Escherichia coli; experiment: Antibacterial activity against Escherichia coli CCM 4517 incubated for 24 hrs under dark condition by microdilution broth assay; format: functional; conditions: CCM 4517, 24 h; method in brief: as §2
# [8] = tested on: Staphylococcus epidermidis; experiment: Antibacterial activity against Staphylococcus epidermidis H 6966/08 incubated for 24 hrs under dark condition by microdilution broth assay; format: functional; conditions: H 6966/08, 24 h; method in brief: as §2
# [9] = tested on: Nakaseomyces glabratus; experiment: Antifungal activity against Candida glabrata 20/I after 48 hrs by microdilution broth assay; format: functional; method in brief: as §1
# [10] = tested on: Mycobacterium avium; experiment: Antimycobacterial activity against Mycobacterium avium 330/88 measured after 14 days by micromethod; format: functional; conditions: 330/88, 336 h
# [11] = tested on: Klebsiella pneumoniae; experiment: Antibacterial activity against Klebsiella pneumoniae D 11750/08 up to 500 uM incubated for 24 to 48 hrs under dark condition by microdilution broth assay; format: functional; method in brief: as §2
# [12] = tested on: Trichophyton mentagrophytes; experiment: Antifungal activity against Trichophyton mentagrophytes 445 after 120 hrs by microdilution broth assay; format: functional; conditions: Trichophyton mentagrophytes, 445, 120 h
# Method in brief: (§3)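 Broth microdilution per CLSI M38-A2 in RPMI 1640 with glutamine, buffered to pH 7.0 with MOPS, with DMSO as diluent. Final inoculum is 0.5–5 × 10⁴ CFU/mL. Plates are incubated in the dark at 35 °C in humid air and read visually and/or at 540 nm after 72 and 120 h. MIC is at least 50% growth reduction versus control.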
# [13] = tested on: Candida tropicalis; experiment: Antifungal activity against Candida tropicalis 156 after 48 hrs by microdilution broth assay; format: functional; conditions: Candida tropicalis, 156, 48 h; method in brief: as §1
# [14] = tested on: Pseudomonas aeruginosa; experiment: Antibacterial activity against Pseudomonas aeruginosa CCM 1961 up to 500 uM incubated for 24 to 48 hrs under dark condition by microdilution broth assay; format: functional; method in brief: as §2
# [15] = tested on: Escherichia coli; experiment: Antibacterial activity against Escherichia coli CCM 4517 incubated for 48 hrs under dark condition by microdilution broth assay; format: functional; conditions: CCM 4517, 48 h; method in brief: as §2
# [16] = tested on: Mycobacterium kansasii; experiment: Antimycobacterial activity against Mycobacterium kansasii isolate 6509/96 after 7 days by micromethod; format: functional; conditions: isolate 6509/96, 168 h
# [17] = tested on: Trichosporon asahii; experiment: Antifungal activity against Trichosporon asahii 1188 after 24 hrs by microdilution broth assay; format: functional; conditions: Trichosporon asahii, 1188, 24 h; method in brief: as §1
# [18] = tested on: Mycobacterium kansasii; experiment: Antimycobacterial activity against Mycobacterium kansasii isolate 6509/96 after 14 days by micromethod; format: functional; conditions: isolate 6509/96, 336 h
# [19] = tested on: Mycobacterium kansasii; experiment: Antimycobacterial activity against Mycobacterium kansasii isolate 6509/96 after 21 days by micromethod; format: functional; conditions: isolate 6509/96, 504 h
# [20] = tested on: Pichia kudriavzevii; experiment: Antifungal activity against Candida krusei E28 after 24 to 48 hrs hrs by microdilution broth assay; format: functional; method in brief: as §1
# [21] = Solubility of the compound in Sula's semisynthetic medium up to 1 mM; format: physicochemical
# [22] = tested on: Staphylococcus aureus; experiment: Antibacterial activity against Staphylococcus aureus CCM 4516/08 incubated for 48 hrs under dark condition by microdilution broth assay; format: functional; conditions: CCM 4516/08, 48 h; method in brief: as §2
# [23] = tested on: Mycobacterium avium; experiment: Antimycobacterial activity against Mycobacterium avium 330/88 measured after 21 days by micromethod; format: functional; conditions: 330/88, 504 h
# [24] = tested on: Aspergillus fumigatus; experiment: Antifungal activity against Aspergillus fumigatus 231 after 48 hrs by microdilution broth assay; format: functional; conditions: Aspergillus fumigatus, 231, 48 h; method in brief: as §1
# [25] = tested on: Mycobacterium kansasii; experiment: Antimycobacterial activity against Mycobacterium kansasii isolate 235/80 after 21 days by micromethod; format: functional; conditions: isolate 235/80, 504 h
# [26] = tested on: Mycobacterium kansasii; experiment: Antimycobacterial activity against Mycobacterium kansasii isolate 235/80 after 7 days by micromethod; format: functional; conditions: isolate 235/80, 168 h
# [27] = tested on: Enterococcus; experiment: Antibacterial activity against Enterococcus sp. J 14365/08 incubated for 24 hrs under dark condition by microdilution broth assay; conditions: J 14365/08, 24 h
# [28] = tested on: Staphylococcus aureus; experiment: Antibacterial activity against methicillin-resistant Staphylococcus aureus H 5996/08 incubated for 48 hrs under dark condition by microdilution broth assay; format: functional; conditions: H 5996/08, 48 h
# Method in brief: (§4)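 Microdilution broth method modified per M07-A07, in Mueller-Hinton broth adjusted to pH 7.4 (±0.2). Inoculum made in sterile water to 0.5 McFarland (1.5 × 10⁸ CFU/mL). Plates incubated in the dark at 35 °C in a humid atmosphere, with reads at 24 and 48 h. MIC taken as at least 95% growth reduction (IC₉₅) versus control.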
# [29] = tested on: Nakaseomyces glabratus; experiment: Antifungal activity against Candida glabrata 20/I after 24 hrs by microdilution broth assay; format: functional; method in brief: as §1
# [30] = tested on: Mycobacterium tuberculosis; experiment: Antimycobacterial activity against Mycobacterium tuberculosis H37Rv 331/88 measured after 21 days by micromethod; format: functional; conditions: H37Rv 331/88, 504 h
# [31] = tested on: Aspergillus fumigatus; experiment: Antifungal activity against Aspergillus fumigatus 231 after 24 hrs by microdilution broth assay; format: functional; conditions: Aspergillus fumigatus, 231, 24 h; method in brief: as §1
# [32] = tested on: Candida albicans; experiment: Antifungal activity against Candida albicans ATCC 44859 after 24 hrs by microdilution broth assay; format: functional; conditions: ATCC 44859, 24 h; method in brief: as §1
# [33] = tested on: Candida tropicalis; experiment: Antifungal activity against Candida tropicalis 156 after 24 hrs by microdilution broth assay; format: functional; conditions: Candida tropicalis, 156, 24 h; method in brief: as §1
# [34] = tested on: Candida albicans; experiment: Antifungal activity against Candida albicans ATCC 44859 after 48 hrs by microdilution broth assay; format: functional; conditions: ATCC 44859, 48 h; method in brief: as §1
# [35] = tested on: Staphylococcus aureus; experiment: Antibacterial activity against methicillin-resistant Staphylococcus aureus H 5996/08 incubated for 24 hrs under dark condition by microdilution broth assay; format: functional; conditions: H 5996/08, 24 h; method in brief: as §4
# [36] = tested on: Trichophyton mentagrophytes; experiment: Antifungal activity against Trichophyton mentagrophytes 445 after 72 hrs by microdilution broth assay; format: functional; conditions: Trichophyton mentagrophytes, 445, 72 h; method in brief: as §3
# [37] = tested on: Mycobacterium tuberculosis; experiment: Antimycobacterial activity against Mycobacterium tuberculosis H37Rv 331/88 measured after 14 days by micromethod; format: functional; conditions: H37Rv 331/88, 336 h
# [38] = tested on: Enterococcus; experiment: Antibacterial activity against Enterococcus sp. J 14365/08 incubated for 48 hrs under dark condition by microdilution broth assay; conditions: J 14365/08, 48 h
Structure (SMILES),Activity [1],Activity [2],MIC95 [3] [µM],MIC95 [4] [µM],MIC [5] [µM],MIC80 [6] [µM],MIC95 [7] [µM],MIC95 [8] [µM],MIC80 [9] [µM],MIC [10] [µM],Activity [11],MIC50 [12] [µM],MIC80 [13] [µM],Activity [14],MIC95 [15] [µM],MIC [16] [µM],MIC80 [17] [µM],MIC [18] [µM],MIC [19] [µM],Activity [20],further results
O=C(CN1C(=O)CSC1=S)Nc1ccccc1,inactive,inactive,500,500,1000,> 500,> 500,500,> 500,1000,inactive,> 500,500,inactive,> 500,1000,> 500,1000,1000,inactive,solubility [21]: Soluble; MIC95 [22]: 500 µM; MIC [23]: > 1000 µM; MIC50 [24]: > 500 µM; MIC [25]: 1000 µM; MIC [26]: 1000 µM; MIC95 [27]: 500 µM; MIC95 [28]: > 500 µM; MIC80 [29]: > 500 µM; MIC [30]: 1000 µM; MIC50 [31]: > 500 µM; MIC80 [32]: > 500 µM; MIC80 [33]: 500 µM; MIC80 [34]: > 500 µM; MIC95 [35]: > 500 µM; MIC50 [36]: > 500 µM; MIC [37]: 1000 µM; MIC95 [38]: 500 µM
O=C(CN1C(=O)CSC1=S)Oc1ccc(C(F)(F)F)cc1,inactive,inactive,15.6,62.5,1000,> 500,> 500,15.6,> 500,1000,inactive,250,> 500,inactive,> 500,1000,500,1000,1000,inactive,solubility [21]: Soluble; MIC95 [22]: 62.5 µM; MIC [23]: 1000 µM; MIC50 [24]: > 500 µM; MIC [25]: 1000 µM; MIC [26]: 1000 µM; MIC95 [27]: 15.6 µM; MIC95 [28]: 62.5 µM; MIC80 [29]: 500 µM; MIC [30]: 1000 µM; MIC50 [31]: > 500 µM; MIC80 [32]: > 500 µM; MIC80 [33]: > 500 µM; MIC80 [34]: > 500 µM; MIC95 [35]: 15.6 µM; MIC50 [36]: 125 µM; MIC [37]: 500 µM; MIC95 [38]: 62.5 µM
CC(=O)Oc1ccccc1/C=C1\SC(=S)N(CC(=O)O)C1=O,inactive,inactive,62.5,31.2,62.5,> 500,> 500,31.2,> 500,62.5,inactive,500,> 500,inactive,> 500,62.5,> 500,62.5,62.5,inactive,solubility [21]: Soluble; MIC95 [22]: 62.5 µM; MIC [23]: 62.5 µM; MIC50 [24]: > 500 µM; MIC [25]: 62.5 µM; MIC [26]: 62.5 µM; MIC95 [27]: 62.5 µM; MIC95 [28]: 62.5 µM; MIC80 [29]: > 500 µM; MIC [30]: 32 µM; MIC50 [31]: > 500 µM; MIC80 [32]: > 500 µM; MIC80 [33]: > 500 µM; MIC80 [34]: > 500 µM; MIC95 [35]: 62.5 µM; MIC50 [36]: 250 µM; MIC [37]: 32 µM; MIC95 [38]: 125 µM

# — ChEMBL document CHEMBL3992547, “Antimicrobial activity of rhodanine-3-acetic acid derivatives” (Bioorg Med Chem, 2017)
